# Experimental data pooled from the literature.
# Lines come from different studies, so protocols differ.
# pH: 7.4
Compound,test,test system,setting,quantity,value
O=C1NC2(CCC2)C(=O)N1c1ccc(F)c(C(F)(F)F)c1,HPLC,,,chromatographic logD,3
c1cc(-c2ccc3ncnc(Nc4ncco4)c3c2)cc(N2C[C@H]3C[C@@H]2CO3)c1,shake flask,aqueous buffer,,logD,3.5
CCCCCC(=O)N[C@H]1[C@H]([C@H](O)[C@H](O)CO)OC(C(=O)O)=C[C@@H]1O,shake flask,aqueous buffer,2 h,logD,-0.92
Cc1ccc2[nH]c(=S)n(Cc3cccnc3)c(=O)c2c1,shake flask,aqueous buffer,,logD,2.88
CCCCCc1cn([C@H]2[C@H]([C@H](O)[C@H](O)CO)OC(C(=O)O)=C[C@@H]2O)nn1,shake flask,aqueous buffer,2 h,logD,-0.3
O=c1c2cc(Cl)ccc2[nH]c(=S)n1Cc1cccnc1,shake flask,aqueous buffer,,logD,3.16
COc1cc(C(=O)c2nc(-c3cccc4[nH]ccc34)c[nH]2)cc(OC)c1OC,,,,logD,3.69
CC1(C)NC(=O)N(c2ccc(F)c(C(F)(F)F)c2F)C1=O,HPLC,,,chromatographic logD,2.7
